Measured values reported in article PMC3005847 (Biochemistry, 2010).
Where a chain is given by its changes, count along the chain named.

How the values were obtained:
[1] = target: T1, T. foetus IMPDH R322E (Tritrichomonas foetus, UniProt P50097, R322E); assay: Multiple-inhibitor kinetics with tiazofurin and ADP, R322E; type: biochemical; details: R322E relative to wild-type
T1 sequence (P50097 1-503 R322E): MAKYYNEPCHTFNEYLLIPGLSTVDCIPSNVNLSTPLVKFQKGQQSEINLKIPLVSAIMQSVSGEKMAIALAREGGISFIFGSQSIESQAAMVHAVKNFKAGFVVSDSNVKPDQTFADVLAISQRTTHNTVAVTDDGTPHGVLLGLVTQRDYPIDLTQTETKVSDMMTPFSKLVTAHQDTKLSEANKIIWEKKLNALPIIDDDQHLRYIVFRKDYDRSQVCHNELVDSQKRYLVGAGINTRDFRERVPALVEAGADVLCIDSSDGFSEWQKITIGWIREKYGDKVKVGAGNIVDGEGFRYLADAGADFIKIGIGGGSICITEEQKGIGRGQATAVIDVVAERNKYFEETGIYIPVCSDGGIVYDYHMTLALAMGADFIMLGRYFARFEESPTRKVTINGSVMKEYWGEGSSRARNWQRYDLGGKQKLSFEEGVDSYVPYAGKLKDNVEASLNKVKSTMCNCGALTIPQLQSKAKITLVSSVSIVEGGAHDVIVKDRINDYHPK
In short: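 Mutant enzymes were expressed in IMPDH-lacking E. coli H712 and purified by IMP-affinity chromatography. Tiazofurin and ADP were varied together in assay buffer (50 mM Tris-Cl pH 8.0, 100 mM KCl, 1 mM DTT) at 25 °C. NADH formation was followed at 340 nm. Initial velocities were fitted to a two-inhibitor equation giving Ki, Kj and interaction constant α.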

[2] = target: T1, T. foetus IMPDH R322E; assay: Steady-state kinetics, R322E; type: biochemical; details: read-out: Km NAD^+, pH 8.0, 25 °C
In short: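 Mutant enzyme was expressed in IMPDH-deficient E. coli H712 and IMP-affinity purified. Assay buffer was 50 mM Tris-Cl pH 8.0, 100 mM KCl, 1 mM DTT, at 25 °C. NADH production was monitored at 340 nm (ε = 6.22 mM−1cm−1). Initial velocities were fitted to Michaelis–Menten or to a form with uncompetitive substrate inhibition, giving Km.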

[3] = target: T2, T. foetus IMPDH wild-type (Tritrichomonas foetus, UniProt P50097); details: cited from earlier work
[4] = target: T3, T. foetus IMPDH E323A (Tritrichomonas foetus, UniProt P50097, E323A); assay: Steady-state kinetics, E323A; type: biochemical; details: read-out: Km NAD^+, pH 8.0, 25 °C
T3 sequence (P50097 1-503 E323A): T1 sequence (P50097 1-503 R322E) with E322R, E323A

[5] = target: T2, T. foetus IMPDH wild-type; assay: Equilibrium dissociation constant by intrinsic protein fluorescence, wild-type; type: binding; details: corrected for non-specific quenching, assay buffer, 25 °C
[6] = target: T4, T. foetus IMPDH R322A (Tritrichomonas foetus, UniProt P50097, R322A); assay: Steady-state kinetics, R322A; type: biochemical; details: read-out: Km NAD^+, pH 8.0, 25 °C
T4 sequence (P50097 1-503 R322A): T1 sequence (P50097 1-503 R322E) with E322A

[7] = target: T1, T. foetus IMPDH R322E; assay: Equilibrium dissociation constant by intrinsic protein fluorescence, R322E; type: binding; details: assay buffer, 25 °C
In short: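 NAD+ titrated into 0.2–0.3 µM R322E enzyme. The enzyme was expressed in IMPDH-deficient E. coli H712 and IMP-affinity purified. Assay buffer was 50 mM Tris-Cl pH 8.0, 100 mM KCl, 1 mM DTT, at 25 °C. Intrinsic protein fluorescence read at ex 295 / em 344 nm, corrected for inner-filter effect. Nonspecific quenching measured by titrating ligand into L-tryptophan. Kd taken from the corrected binding curve.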

[8] = target: T5, T. foetus IMPDH Q324A (Tritrichomonas foetus, UniProt P50097, Q324A); assay: Steady-state kinetics, Q324A; type: biochemical
T5 sequence (P50097 1-503 Q324A): T1 sequence (P50097 1-503 R322E) with E322R, Q324A

Compound	Decrease in affinity of tiazofurin caused by the mutation (factor) [1]	Km [2]	Km ([3]; read-out: Km NAD^+)	Kii NAD^+ ([3]; uncompetitive substrate inhibition)	Km [4]	Kd [5]	Km [6]	Kd [7]	Km ([8]; read-out: Km NAD^+, pH 8.0, 25 °C)	Kii NAD^+ ([8]; uncompetitive substrate inhibition, pH 8.0, 25 °C)
NC(=O)c1csc([C@@H]2O[C@H](CO)[C@@H](O)[C@H]2O)n1 [TAZ, tiazofurin]	> 3	–	–	–	–	–	–	–	–	–
NC(=O)c1ccc[n+]([C@@H]2O[C@H](COP(=O)([O-])OP(=O)(O)OC[C@H]3O[C@@H](n4cnc5c(N)ncnc54)[C@H](O)[C@@H]3O)[C@@H](O)[C@H]2O)c1 [NAD^+]	–	2600 ± 700 µM	150 ± 30 µM	7 ± 2 mM	300 ± 20 µM	27 ± 6 µM	910 ± 90 µM	37 ± 10 µM	120 ± 20 µM	2.4 ± 0.3 mM
